Assay results of several laboratories.
Protocols differ between the studies behind these lines.
RET V804M: Proto-oncogene tyrosine-protein kinase receptor Ret (RET, Homo sapiens, UniProt P07949, V804M)
RET M918T: Proto-oncogene tyrosine-protein kinase receptor Ret (RET, Homo sapiens, UniProt P07949, M918T)
RET: Proto-oncogene tyrosine-protein kinase receptor Ret (RET, Homo sapiens, UniProt P07949)
RET V804L: Proto-oncogene tyrosine-protein kinase receptor Ret (RET, Homo sapiens, UniProt P07949, V804L)

Compound	target	read-out	method	concentration	remaining binding [%]
O=C(NCC1CCOCC1)c1n[nH]cc1NC(=O)c1c(F)cccc1F	RET V804M	binding	competition with immobilised ligand	1 µM	90
O=C(NCCCN1CCOCC1)c1ccc(Nc2ncc(Cl)c(-c3ccc(Cl)s3)n2)cc1	RET V804M	binding	competition with immobilised ligand	1 µM	15
CNC(=O)[C@@H]1CC[C@@H](n2c(-c3ccc4cnccc4c3)nc3ccc(C(=O)NCc4cccc(C(N)=O)c4)cc32)C1	RET M918T	binding	competition with immobilised ligand	1 µM	98
O=C(c1ccc(Nc2nccc(-c3cc4ccccc4s3)n2)cc1)N1CCC(N2CCCC2)CC1	RET	binding	competition with immobilised ligand	1 µM	85
CCc1ccccc1C(=O)Nc1n[nH]c2c(C)c(F)c(C3C(C#N)=C(C)N(C)C(C)=C3C#N)cc12	RET M918T	cell-free assay	competition with immobilised ligand	1 µM	64
COc1ncc2cc3ccccc3nc2c1C#N	RET V804M	cell-free assay	competition with immobilised ligand	5 µM	98
CN1CCN(c2ccc(Nc3nccc(-c4ccccc4)n3)cc2C(F)(F)F)CC1	RET M918T	binding	–	10 µM	27
CC(C)CC(=O)N1CCc2nc(-c3ccc(Br)cc3)nc(N(C)Cc3ccccc3)c2C1	RET	cell-free assay	competition with immobilised ligand	0.1 µM	68
C[C@@H](c1ccc(-n2cnc3c(N)ncnc32)cc1)N1CCc2nn(C)c(Cc3ccccc3)c2C1=O	RET V804L	binding	competition with immobilised ligand	0.1 µM	99
O=C(c1ccc(Nc2ncc(Cl)c(-c3ccc(Cl)s3)n2)cc1)N1CCC(N2CCCC2)CC1	RET V804L	binding	competition with immobilised ligand	1 µM	10
c1cncc(-c2cccc(Nc3nccc(NC4CCCCC4)n3)c2)c1	RET V804M	binding	competition with immobilised ligand	10 µM	8.8
c1cnn2ncc(-c3ccnc(N4CCC45COC5)n3)c2c1	RET M918T	binding	–	1 µM	97
COc1cnc(Nc2cccc(S(N)(=O)=O)c2)nc1N1CCN(c2ccccc2)CC1	RET V804L	binding	competition with immobilised ligand	1 µM	73
COc1cc(-c2cn(C3CCc4c(F)cccc4N(CC(F)(F)F)C3=O)nn2)ccc1-n1cnc(C)c1 (centres unmarked)	RET M918T	cell-free assay	competition with immobilised ligand	1 µM	100
Cc1cnn2ncc(-c3ccnc(N(C)C)n3)c2c1	RET V804L	binding	–	1 µM	100
Cc1nccc(COC(=O)N2C[C@@H]3[C@@H](CNC(=O)c4ccc5[nH]nnc5c4)[C@@H]3C2)n1	RET M918T	cell-free assay	competition with immobilised ligand	1 µM	100
CC1CCCN1c1nccc(-c2cnn3ncccc23)n1 (centres unmarked)	RET V804M	binding	–	1 µM	100
CN(C)C(=O)Cn1cc(-c2nc([C@@](C)(c3ccc(-c4cnc(N)nc4)cc3)C3CC3)no2)cn1	RET V804L	cell-free assay	competition with immobilised ligand	1 µM	93
CN(CCCC(F)(F)F)c1nccc(-c2cnn3ncccc23)n1	RET V804M	binding	–	1 µM	100
O=C(Nc1ccc(Oc2ccc(F)cc2)cc1)N1CCc2ncccc2[C@H]1c1ccc(F)cc1	RET M918T	cell-free assay	competition with immobilised ligand	1 µM	100
N[C@@H]1CCN(c2nccc(-c3cnn4ncccc34)n2)C1	RET V804M	binding	–	1 µM	99
C[C@@H]1CN(c2cc(-c3nn(C)c4ccc(OC5(C)CC5)cc34)ncn2)C[C@H](C)O1	RET V804M	cell-free assay	competition with immobilised ligand	1 µM	100
C[C@@H]1CCN(c2nccc(-c3cnn4ncccc34)n2)C1	RET V804L	binding	–	1 µM	100
